In ChEMBL document CHEMBL5705902, “Role of G Protein-Coupled Receptor Kinases 2 and 3 in μ-Opioid Receptor Desensitization and Internalization” (Mol Pharmacol, 2015):
Active and inactive are the calls of the source. No cut-off for these calls is given here.

Experiments:
[1] = target: Tyrosine-protein kinase BTK (Homo sapiens) (UniProt Q06187); test: Inhibition of human BTK assessed as remaining activity at 1 uM in presence of 32ATP relative to control
Method in brief: (§1)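 Express screen of 52 purified human kinases run as a radioactive filter-binding assay with 32ATP, at 1 μM inhibitor. ATP was at or below each kinase's calculated Km. Activity is given as percent of the activity without inhibitor. Run in duplicate; mean with S.D.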

[2] = target: Mitogen-activated protein kinase kinase kinase 7 (Homo sapiens) (UniProt O43318); test: Inhibition of human TAK1 assessed as remaining activity at 1 uM in presence of 32ATP relative to control
Method in brief: (§2)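 Express panel of 52 purified human kinases run in vitro. Kinase activity was measured directly by a radioactive filter-binding assay with ³²ATP, at ATP levels at or below each kinase's calculated Km for ATP. The compound was tested at 1 μM. Each assay was run in duplicate, and activity is given as the mean percentage (with S.D.) of activity without inhibitor.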

[3] = target: Serine/threonine-protein kinase Sgk1 (Homo sapiens) (UniProt O00141); test: Inhibition of human SGK1 at 1 uM in presence of 32ATP relative to control; method in brief: as §2
[4] = target: Tyrosine-protein kinase JAK2 (Homo sapiens) (UniProt O60674); test: Inhibition of human JAK2 assessed as remaining activity at 1 uM in presence of 32ATP relative to control; method in brief: as §2
[5] = target: Mu-type opioid receptor (Rattus norvegicus) (UniProt P33535); test: Inhibition of HA-tagged rat MOPr in HEK293 cells assessed as prevention in DAMGO induced MOPr phosphorylation at Thr379 level at 30 uM preincubated for 30 mins by western blot analysis; assay type: functional, cell-based
Target sequence in this assay (P33535 whole entry, the tested form may be a part): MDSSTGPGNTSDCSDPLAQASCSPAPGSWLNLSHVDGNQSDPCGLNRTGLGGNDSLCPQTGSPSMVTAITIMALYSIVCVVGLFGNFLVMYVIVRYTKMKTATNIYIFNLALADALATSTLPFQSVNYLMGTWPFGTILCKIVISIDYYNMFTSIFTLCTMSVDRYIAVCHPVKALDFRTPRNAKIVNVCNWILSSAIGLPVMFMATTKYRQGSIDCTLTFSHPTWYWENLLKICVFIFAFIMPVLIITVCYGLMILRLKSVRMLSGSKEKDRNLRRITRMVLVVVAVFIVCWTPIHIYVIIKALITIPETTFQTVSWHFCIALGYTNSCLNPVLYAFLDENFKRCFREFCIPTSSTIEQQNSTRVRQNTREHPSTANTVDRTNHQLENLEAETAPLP

[6] = target: Interleukin-1 receptor-associated kinase 4 (Homo sapiens) (UniProt Q9NWZ3); test: Inhibition of human IRAK4 assessed as remaining activity at 1 uM in presence of 32ATP relative to control; method in brief: as §2
[7] = target: Ribosomal protein S6 kinase beta-1 (Homo sapiens) (UniProt P23443); test: Inhibition of human S6K1 assessed as remaining activity at 1 uM in presence of 32ATP relative to control; method in brief: as §2
[8] = target: Mu-type opioid receptor (Rattus norvegicus) (UniProt P33535); test: Inhibition of MOPr desensitization in wistar rat LC neuron cells assessed as reduction in the Met-Enk induced desensitization at 30 uM incubated for 15 mins before in the presence of PD98059; assay type: functional, cell-based
Target sequence in this assay (P33535 whole entry, the tested form may be a part): as above

[9] = target: Mu-type opioid receptor (Rattus norvegicus) (UniProt P33535); test: Inhibition of MOPr desensitization (unknown origin) assessed as reduction in the morphine induced desensitization at 3 to 30 uM incubated for 15 mins; details: dose 3-30 µM
[10] = target: Mu-type opioid receptor (Rattus norvegicus) (UniProt P33535); test: Inhibition of MOPr desensitization in wistar rat LC neuron cells assessed as reduction in the endomorphin-2 induced desensitization at 30 uM incubated for 15 mins before; assay type: functional, cell-based
Method in brief: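 Whole-cell patch clamp of GIRK currents in locus coeruleus slices from male Wistar rats (5–8 weeks). Inhibitor was given at least 15 min before and during the agonist, all drugs by superfusion. Percent desensitization was taken over 10 min of opioid agonist application. Met-Enk n = 5, endomorphin-2 n = 6; ANOVA.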
Target sequence in this assay (P33535 whole entry, the tested form may be a part): as above

[11] = target: Serine/threonine-protein kinase N2 (Homo sapiens) (UniProt Q16513); test: Inhibition of human PRK2 assessed as remaining activity at 1 uM in presence of 32ATP relative to control; method in brief: as §2
[12] = target: Mu-type opioid receptor (Rattus norvegicus) (UniProt P33535); test: Inhibition of HA-tagged rat MOPr in HEK293 cells assessed as reduction in DAMGO induced MOPr internalization level at 30 uM preincubated for 30 mins by ELISA method; assay type: functional, cell-based
Method in brief: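 Surface HA-MOPr in HEK 293 cells was prelabeled with anti-HA for 1 h at 4°C, then inhibitor (3 or 30 μM) was given for 30 min at 37°C, then DAMGO 10 μM at 37°C. Surface receptor was measured by ELISA and normalized to cells not exposed to DAMGO; n = 3–4.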
Target sequence in this assay (P33535 whole entry, the tested form may be a part): as above

[13] = target: RAC-alpha serine/threonine-protein kinase (Homo sapiens) (UniProt P31749); test: Inhibition of human PKBa assessed as remaining activity at 1 uM in presence of 32ATP relative to control; method in brief: as §2
[14] = target: Mitogen-activated protein kinase; ERK1/ERK2 (Homo sapiens) (UniProt P27361+P28482); test: Inhibition of ERK1/2 (unknown origin) at 1 uM in presence of 32ATP relative to control; assay type: protein assay; method in brief: as §1
[15] = target: Serine/threonine-protein kinase pim-1 (Homo sapiens) (UniProt P11309); test: Inhibition of human PIM1 assessed as remaining activity at 1 uM in presence of 32ATP relative to control; method in brief: as §2
[16] = target: MAP/microtubule affinity-regulating kinase 3 (Homo sapiens) (UniProt P27448); test: Inhibition of human MARK3 assessed as remaining activity at 1 uM in presence of 32ATP relative to control; method in brief: as §2
[17] = target: Dual specificity protein kinase TTK (Homo sapiens) (UniProt P33981); test: Inhibition of human TTK assessed as remaining activity at 1 uM in presence of 32ATP relative to control; method in brief: as §2
[18] = target: 3-phosphoinositide-dependent protein kinase 1 (Homo sapiens) (UniProt O15530); test: Inhibition of human PDK1 assessed as remaining activity at 1 uM in presence of 32ATP relative to control
[19] = target: Mu-type opioid receptor (Rattus norvegicus) (UniProt P33535); test: Inhibition of MOPr desensitization in wistar rat LC neuron cells assessed as reduction in the morphine induced desensitization at 30 uM incubated for 15 mins; assay type: functional, cell-based
Target sequence in this assay (P33535 whole entry, the tested form may be a part): as above

[20] = target: Mu-type opioid receptor (Rattus norvegicus) (UniProt P33535); test: Inhibition of HA-tagged rat MOPr in HEK293 cells assessed as prevention in DAMGO induced MOPr phosphorylation at Thr376 level at 30 uM preincubated for 30 mins by western blot analysis; assay type: functional, cell-based
Target sequence in this assay (P33535 whole entry, the tested form may be a part): as above

[21] = target: Proto-oncogene tyrosine-protein kinase Src (Homo sapiens) (UniProt P12931); test: Inhibition of human Src assessed as remaining activity at 1 uM in presence of 32ATP relative to control; method in brief: as §2
[22] = target: Mitogen-activated protein kinase kinase kinase 11 (Homo sapiens) (UniProt Q16584); test: Inhibition of human MLK3 assessed as remaining activity at 1 uM in presence of 32ATP relative to control; method in brief: as §2
[23] = target: Mu-type opioid receptor (Rattus norvegicus) (UniProt P33535); test: Inhibition of HA-tagged rat MOPr in HEK293 cells assessed as reduction in DAMGO induced MOPr internalization level at 30 uM preincubated for 30 mins by confocal microscopy analysis; assay type: functional, cell-based
Method in brief: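 HA-MOPr HEK 293 cells were prelabeled with anti-HA at 4°C for 1 h, then given inhibitor (30 μM) 30 min at 37°C and DAMGO 10 μM. Cells were stained with a fluorescein secondary and Hoechst and imaged by confocal microscopy (63× oil); repeated 3 times.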

[24] = target: High affinity nerve growth factor receptor (Homo sapiens) (UniProt P04629); test: Inhibition of human TrkA assessed as remaining activity at 1 uM in presence of 32ATP relative to control; method in brief: as §2
[25] = target: Mu-type opioid receptor (Rattus norvegicus) (UniProt P33535); test: Inhibition of HA-tagged rat MOPr stably expressing in HEK293 cells assessed as increase in DAMGO-induced Elk1 phosphorylation level at 30 uM preincubated for 30 mins by westernblot analysis; assay type: functional, cell-based
Method in brief: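 HA-MOPr HEK 293 cells were serum-starved 24 h and pretreated with inhibitor (30 μM) for 30 min, then given DAMGO 10 μM for 5 min.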

Chain of Tyrosine-protein kinase BTK (Homo sapiens) (Q06187 whole entry): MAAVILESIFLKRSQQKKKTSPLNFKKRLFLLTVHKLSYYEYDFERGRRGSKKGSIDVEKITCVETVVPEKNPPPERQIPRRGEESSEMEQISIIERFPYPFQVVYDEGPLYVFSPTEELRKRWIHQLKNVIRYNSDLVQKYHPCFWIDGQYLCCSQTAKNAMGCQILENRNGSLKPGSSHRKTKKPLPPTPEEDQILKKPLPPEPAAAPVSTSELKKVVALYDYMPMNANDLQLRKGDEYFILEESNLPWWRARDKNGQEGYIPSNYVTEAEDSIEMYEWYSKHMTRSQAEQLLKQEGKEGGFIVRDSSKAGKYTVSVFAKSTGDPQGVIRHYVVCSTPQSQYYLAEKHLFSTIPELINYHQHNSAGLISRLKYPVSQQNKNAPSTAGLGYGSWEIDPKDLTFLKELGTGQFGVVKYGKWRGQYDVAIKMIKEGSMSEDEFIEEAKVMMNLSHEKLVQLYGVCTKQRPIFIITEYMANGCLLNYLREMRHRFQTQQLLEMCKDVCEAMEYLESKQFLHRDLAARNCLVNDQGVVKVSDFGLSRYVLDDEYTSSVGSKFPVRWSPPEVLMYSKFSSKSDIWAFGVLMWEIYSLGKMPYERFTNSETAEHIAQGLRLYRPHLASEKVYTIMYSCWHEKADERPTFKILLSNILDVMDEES
Chain of Serine/threonine-protein kinase Sgk1 (Homo sapiens) (O00141 whole entry): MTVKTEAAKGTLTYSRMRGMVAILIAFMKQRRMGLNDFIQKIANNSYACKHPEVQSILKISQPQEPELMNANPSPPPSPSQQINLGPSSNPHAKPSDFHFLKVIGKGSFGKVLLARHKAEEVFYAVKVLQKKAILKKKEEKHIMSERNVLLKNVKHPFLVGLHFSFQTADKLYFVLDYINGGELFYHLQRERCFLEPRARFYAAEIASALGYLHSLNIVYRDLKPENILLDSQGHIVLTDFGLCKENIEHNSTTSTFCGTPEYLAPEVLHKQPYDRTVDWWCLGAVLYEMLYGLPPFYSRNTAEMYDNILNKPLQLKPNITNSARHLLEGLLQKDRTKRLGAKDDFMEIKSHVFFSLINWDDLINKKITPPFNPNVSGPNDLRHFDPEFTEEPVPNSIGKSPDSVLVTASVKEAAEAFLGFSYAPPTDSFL
Chain of Ribosomal protein S6 kinase beta-1 (Homo sapiens) (P23443 whole entry, looked up): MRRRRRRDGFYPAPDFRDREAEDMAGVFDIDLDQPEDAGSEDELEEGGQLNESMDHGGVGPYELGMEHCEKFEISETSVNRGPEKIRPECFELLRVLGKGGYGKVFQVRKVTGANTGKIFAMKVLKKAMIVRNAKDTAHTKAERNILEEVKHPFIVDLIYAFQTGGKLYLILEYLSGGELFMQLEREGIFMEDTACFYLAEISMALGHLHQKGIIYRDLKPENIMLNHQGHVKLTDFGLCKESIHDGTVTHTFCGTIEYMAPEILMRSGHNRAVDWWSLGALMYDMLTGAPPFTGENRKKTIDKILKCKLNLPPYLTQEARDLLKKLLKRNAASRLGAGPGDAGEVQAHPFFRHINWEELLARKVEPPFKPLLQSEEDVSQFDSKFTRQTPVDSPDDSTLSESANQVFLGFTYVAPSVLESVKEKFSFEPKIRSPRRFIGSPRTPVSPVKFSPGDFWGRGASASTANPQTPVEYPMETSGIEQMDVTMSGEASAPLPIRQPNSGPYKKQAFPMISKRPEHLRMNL
Chain of Mitogen-activated protein kinase kinase kinase 11 (Homo sapiens) (Q16584 whole entry, looked up): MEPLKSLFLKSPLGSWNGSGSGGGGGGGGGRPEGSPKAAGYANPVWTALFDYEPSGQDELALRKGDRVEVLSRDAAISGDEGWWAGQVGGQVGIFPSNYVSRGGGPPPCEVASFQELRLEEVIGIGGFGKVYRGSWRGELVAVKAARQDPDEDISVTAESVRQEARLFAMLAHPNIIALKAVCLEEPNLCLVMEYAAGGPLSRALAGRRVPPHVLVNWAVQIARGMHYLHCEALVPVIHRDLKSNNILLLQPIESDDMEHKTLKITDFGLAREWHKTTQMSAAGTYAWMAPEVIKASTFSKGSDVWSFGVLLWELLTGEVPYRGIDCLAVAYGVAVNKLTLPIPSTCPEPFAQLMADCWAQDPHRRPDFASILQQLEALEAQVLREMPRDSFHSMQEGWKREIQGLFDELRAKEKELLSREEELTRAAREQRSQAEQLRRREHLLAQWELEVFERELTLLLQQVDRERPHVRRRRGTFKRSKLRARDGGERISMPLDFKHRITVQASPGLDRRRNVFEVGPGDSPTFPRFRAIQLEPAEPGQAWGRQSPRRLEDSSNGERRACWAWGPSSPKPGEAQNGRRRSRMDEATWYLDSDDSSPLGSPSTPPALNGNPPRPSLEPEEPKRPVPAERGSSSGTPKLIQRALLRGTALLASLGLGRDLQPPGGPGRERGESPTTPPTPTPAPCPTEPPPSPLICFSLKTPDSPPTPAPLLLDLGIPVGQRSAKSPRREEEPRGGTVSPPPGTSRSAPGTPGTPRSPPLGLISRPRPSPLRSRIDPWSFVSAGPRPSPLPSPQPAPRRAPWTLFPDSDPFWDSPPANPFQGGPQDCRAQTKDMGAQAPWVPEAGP
Chain of Serine/threonine-protein kinase pim-1 (Homo sapiens) (P11309 whole entry, looked up): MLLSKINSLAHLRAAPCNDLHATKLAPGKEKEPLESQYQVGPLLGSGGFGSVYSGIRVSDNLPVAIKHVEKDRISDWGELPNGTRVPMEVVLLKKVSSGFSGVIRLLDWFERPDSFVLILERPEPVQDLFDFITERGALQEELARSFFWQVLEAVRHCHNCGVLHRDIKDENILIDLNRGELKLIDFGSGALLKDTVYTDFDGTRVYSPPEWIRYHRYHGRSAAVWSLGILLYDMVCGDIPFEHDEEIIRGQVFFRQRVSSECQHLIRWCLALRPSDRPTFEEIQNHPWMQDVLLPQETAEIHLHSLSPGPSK
Chain of Mitogen-activated protein kinase; ERK1/ERK2 (Homo sapiens) (P27361 whole entry, looked up): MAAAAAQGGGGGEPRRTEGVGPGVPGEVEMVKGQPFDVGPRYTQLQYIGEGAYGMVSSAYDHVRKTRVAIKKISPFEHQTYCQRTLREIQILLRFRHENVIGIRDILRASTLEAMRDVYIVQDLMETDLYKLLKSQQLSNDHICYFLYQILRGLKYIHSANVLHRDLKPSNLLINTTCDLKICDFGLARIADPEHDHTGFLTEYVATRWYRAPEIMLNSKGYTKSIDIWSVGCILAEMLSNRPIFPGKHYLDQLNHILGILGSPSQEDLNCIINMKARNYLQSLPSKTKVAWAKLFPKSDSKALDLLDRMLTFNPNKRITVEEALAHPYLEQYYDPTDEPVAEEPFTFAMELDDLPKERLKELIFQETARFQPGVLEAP
Chain of Mitogen-activated protein kinase; ERK1/ERK2 (Homo sapiens) (P28482 whole entry, looked up): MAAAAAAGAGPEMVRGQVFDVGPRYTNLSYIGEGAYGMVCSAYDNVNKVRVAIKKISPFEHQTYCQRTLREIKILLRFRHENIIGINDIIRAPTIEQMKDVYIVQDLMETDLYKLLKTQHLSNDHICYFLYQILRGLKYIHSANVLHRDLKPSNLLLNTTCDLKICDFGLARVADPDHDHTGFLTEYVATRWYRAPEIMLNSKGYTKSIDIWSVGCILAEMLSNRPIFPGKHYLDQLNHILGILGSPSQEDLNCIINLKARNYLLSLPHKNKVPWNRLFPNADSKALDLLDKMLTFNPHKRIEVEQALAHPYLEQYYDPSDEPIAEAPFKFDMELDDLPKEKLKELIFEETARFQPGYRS
Chain of Dual specificity protein kinase TTK (Homo sapiens) (P33981 whole entry): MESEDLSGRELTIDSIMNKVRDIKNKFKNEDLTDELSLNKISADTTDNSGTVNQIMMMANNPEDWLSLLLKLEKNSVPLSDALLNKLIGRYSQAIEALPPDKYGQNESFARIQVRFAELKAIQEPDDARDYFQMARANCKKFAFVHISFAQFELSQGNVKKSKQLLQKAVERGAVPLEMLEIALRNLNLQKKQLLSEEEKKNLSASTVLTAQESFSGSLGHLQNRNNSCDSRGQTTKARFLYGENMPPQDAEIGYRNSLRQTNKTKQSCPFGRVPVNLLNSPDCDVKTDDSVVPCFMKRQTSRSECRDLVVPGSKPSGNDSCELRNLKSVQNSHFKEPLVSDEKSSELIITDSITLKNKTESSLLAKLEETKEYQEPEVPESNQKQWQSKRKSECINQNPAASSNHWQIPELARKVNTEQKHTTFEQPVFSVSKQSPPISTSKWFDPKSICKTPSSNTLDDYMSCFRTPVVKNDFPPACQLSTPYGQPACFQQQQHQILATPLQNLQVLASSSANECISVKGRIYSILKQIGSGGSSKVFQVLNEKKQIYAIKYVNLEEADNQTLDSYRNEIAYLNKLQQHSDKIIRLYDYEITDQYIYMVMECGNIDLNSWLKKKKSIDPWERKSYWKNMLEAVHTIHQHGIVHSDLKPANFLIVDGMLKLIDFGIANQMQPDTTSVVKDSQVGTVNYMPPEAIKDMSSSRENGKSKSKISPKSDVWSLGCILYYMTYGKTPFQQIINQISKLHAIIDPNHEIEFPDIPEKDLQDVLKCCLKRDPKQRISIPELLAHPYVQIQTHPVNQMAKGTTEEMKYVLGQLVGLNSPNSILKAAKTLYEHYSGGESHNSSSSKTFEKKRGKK

Cn1c(CNc2cccc(C(=O)NCc3ccccc3C(F)(F)F)c2)nnc1-c1ccncc1
Activity [1]: 72% | Activity [2]: 113% | inhibition [3]: 69% | Activity [4]: 94% | inhibition [5]: Active | Activity [6]: 96% | Activity [7]: 47% | inhibition [8]: inactive | inhibition [9]: Active | inhibition [10]: Active | Activity [11]: 7% | inhibition [12]: Active | Activity [13]: 83% | inhibition [14]: < 20% | Activity [15]: 107% | Activity [16]: 92% | Activity [17]: 89% | Activity [18]: 93% | inhibition [19]: Active | inhibition [20]: Active | Activity [21]: 104% | Activity [22]: 86% | inhibition [23]: Active | Activity [24]: 106% | inhibition [25]: inactive
